According to ChEMBL document CHEMBL1159065, “Conjugates of desferrioxamine B (DFOB) with derivatives of adamantane or with orally available chelators as potential agents for treating iron overload” (J Med Chem, 2010):
In brackets after ≈: the same amount, converted by molar mass. Activity calls are given as the source filed them. The calls are words filed in the database; no cut-off is given here.

Tests used:
[1] = Partition coefficient, log P by shake flask method; type: physicochemical; details: octanol/water
[2] = Toxicity in human SK-N-MC cells by MTT method; type: cell-based
In short: (§1)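 MTT proliferation assay giving IC50; MTT colour checked proportional to viable cell number by Trypan blue (SK-N-MC) or total cell protein (MDCK II). SK-N-MC grown as in earlier work; MDCK II cultured by standard procedures.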

[3] = tested on: SK-N-MC; experiment: Induction of [59Fe] mobilization in human SK-N-MC cells prelabeled with [59Fe]transferrin at 50 uM after 3 hrs relative to untreated control; type: functional
In short: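 Cells prelabeled with 59Fe-Tf (0.75 μM), 3 h, 37 °C; washed four times in ice-cold PBS, then exposed to chelator (50 μM) 3 h at 37 °C. Medium removed by Pasteur pipet; gamma counting of cell pellet and supernatant gives released 59Fe as % of cellular 59Fe. Mean ± SD, three experiments, triplicate determinations each.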

[4] = Partition coefficient, log P by RP-HPLC; type: physicochemical; details: octanol/water
[5] = Toxicity in MDCK cells by MTT method; type: cell-based, Canis lupus familiaris; details: dog; in short: as §1
[6] = tested on: SK-N-MC; experiment: Induction of [59Fe] mobilization in human SK-N-MC cells prelabeled with [59Fe]transferrin at 50 uM after 3 hrs relative to desferrioxamine B; type: functional
In short: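 Cells were prelabeled with 59Fe-Tf (0.75 μM) for 3 h at 37 °C, washed four times with ice-cold PBS, then exposed to chelator (50 μM) for 3 h at 37 °C. Released 59Fe in the medium and cell-pellet 59Fe were counted by γ-counter. DFOB was run in parallel. Data are mean ± SD of three experiments, each with triplicate determinations.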

[7] = molecular target: Serotransferrin (Homo sapiens) (UniProt P02787); experiment: Inhibition of [59Fe] uptake from [59Fe]transferrin in human SK-N-MC cells at 50 uM after 3 hrs relative to relative to desferrioxamine B; type: cell-based
Sequence of Serotransferrin (Homo sapiens) (P02787 whole entry): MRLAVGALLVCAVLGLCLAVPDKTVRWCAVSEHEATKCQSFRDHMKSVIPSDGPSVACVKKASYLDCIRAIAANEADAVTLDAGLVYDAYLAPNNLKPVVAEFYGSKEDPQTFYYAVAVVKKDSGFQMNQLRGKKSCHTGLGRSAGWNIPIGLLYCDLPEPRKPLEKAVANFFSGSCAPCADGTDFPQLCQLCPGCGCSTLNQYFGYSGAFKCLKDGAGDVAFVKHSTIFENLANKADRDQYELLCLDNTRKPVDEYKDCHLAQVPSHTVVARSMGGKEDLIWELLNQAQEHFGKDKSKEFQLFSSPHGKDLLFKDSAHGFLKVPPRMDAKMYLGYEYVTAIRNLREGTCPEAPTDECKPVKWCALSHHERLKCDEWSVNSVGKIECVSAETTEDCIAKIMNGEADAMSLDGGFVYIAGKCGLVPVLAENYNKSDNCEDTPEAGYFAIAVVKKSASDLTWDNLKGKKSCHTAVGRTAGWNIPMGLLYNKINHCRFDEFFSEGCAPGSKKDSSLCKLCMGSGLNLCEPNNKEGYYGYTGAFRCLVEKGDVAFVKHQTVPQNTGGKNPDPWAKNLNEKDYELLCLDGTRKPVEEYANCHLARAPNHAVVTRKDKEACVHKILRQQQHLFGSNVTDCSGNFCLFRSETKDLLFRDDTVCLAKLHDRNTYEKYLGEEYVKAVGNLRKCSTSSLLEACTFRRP
In short: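 SK-N-MC cells incubated with 59Fe-Tf (0.75 μM) plus chelator (50 μM), 3 h at 37 °C; washed four times in ice-cold PBS, then Pronase (1 mg/mL) 30 min at 4 °C. Pronase-insensitive pellet after centrifugation taken as internalized 59Fe, expressed as % of untreated control. Mean ± SD, three experiments, triplicate determinations each.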

[8] = molecular target: Serotransferrin (Homo sapiens) (UniProt P02787); experiment: Inhibition of [59Fe] uptake from [59Fe]transferrin in human SK-N-MC cells assessed as at 50 uM after 3 hrs relative to untreated control; values are per cent of control
[9] = Solubility in water; type: physicochemical

Structure (SMILES)	logP [1]	IC50 [2]	Activity [3]	logP [4]	IC50 [5]	fold change (FC) [6]	inhibition [7]	residual activity [8]	solubility [9]
Cc1c(O)c(=O)ccn1C [DEFERIPRONE]	-1.02	166 µM	inactive	–	–	–	–	–	–
COC(=O)c1ccccc1C(=O)OC [DIMETHYL PHTHALATE]	1.61	–	–	–	–	–	–	–	–
CC(=O)N(O)CCCCCNC(=O)CCC(=O)N(O)CCCCCNC(=O)CCC(=O)N(O)CCCCCNC(=O)C12CC3CC(CC(C3)C1)C2	2.11	174 µM	–	1.29	119 µM	2.2	Active	–	–
c1ccc2ccccc2c1	3.32	–	–	–	–	–	–	–	–
CN(C)C(=S)NN=C(c1ccccn1)c1ccccn1	–	–	–	–	–	–	–	12%	–
CC(=O)N(O)CCCCCNC(=O)CCC(=O)N(O)CCCCCNC(=O)CCC(=O)N(O)CCCCCN [DEFEROXAMINE]	–	16 µM	12%	–	9.49 µM	–	–	87%	400 mM (≈ 224 mg/mL)
CC(=O)N(O)CCCCCNC(=O)CCC(=O)N(O)CCCCCNC(=O)CCC(=O)N(O)CCCCCNC(=O)c1ccc(-n2nc(-c3ccccc3O)nc2-c2ccccc2O)cc1	2.17	20.6 µM	Active	3.02	23.4 µM	–	Active	–	–
CC(=O)N(O)CCCCCNC(=O)CCC(=O)N(O)CCCCCNC(=O)CCC(=O)N(O)CCCCCNC(=O)COc1ccc(C)cc1	1.68	> 200 µM	Active	0.93	> 150 µM	–	Active	–	–
CC(=O)N(O)CCCCCNC(=O)CCC(=O)N(O)CCCCCNC(=O)CCC(=O)N(O)CCCCCNC(=O)CC12CC3CC(CC(C3)C1)C2	2.21	167 µM	–	1.47	226 µM	2.8	Active	–	–
O=C(O)c1ccc(-n2nc(-c3ccccc3O)nc2-c2ccccc2O)cc1 [DEFERASIROX]	3.8	20.5 µM	–	–	–	–	–	39%	–
c1ccc2c(c1)oc1ccccc12 [DIBENZOFURAN]	4.04	–	–	–	–	–	–	–	–
CC(=O)N(O)CCCCCNC(=O)CCC(=O)N(O)CCCCCNC(=O)CCC(=O)N(O)CCCCCNC(=O)C12CC3CC(C)(CC(C)(C3)C1)C2	2.92	92.4 µM	–	1.95	163 µM	3	Active	18%	–
CC(=O)N(O)CCCCCNC(=O)CCC(=O)N(O)CCCCCNC(=O)CCC(=O)N(O)CCCCCNC(=O)Cn1ccc(=O)c(O)c1C	-1.29	> 200 µM	–	-1.16	> 300 µM	–	–	–	–
CC(=O)N(O)CCCCCNC(=O)CCC(=O)N(O)CCCCCNC(=O)CCC(=O)N(O)CCCCCNC(=O)C12CC3CC(CC(O)(C3)C1)C2	0.29	> 200 µM	inactive	-0.11	> 100 µM	–	–	–	–
